Calls of active or inactive are those of the source. The calls are words filed in the database; no cut-off is given here. Bridge positions count the residues as written; N and C are the ends. Square brackets hold non-standard residues; d marks the D form. Peptide text beside a SMILES is read from it. Orn = NCCC[C@H](N)C(=O)O; Mpa = O=C(O)CCS
What was measured:
[1] = system: Rattus norvegicus; assay: Antidiuretic effect measured as increase in osmolality over control in water-loaded Sprague-Dawley rat at 10 mg/kg, po; assay type: functional, Urine
Outline: (§1)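 Conscious water-loaded rats dosed orally; 30 min later stomachs gavaged with deionized water, 30 mL/kg. Urine collected over 4 h for volume; osmolality by cryoscopic osmometer; Na+, K+, Cl- by ion-selective electrodes. Expressed as percent change versus control at the stated dose (screening dose 10 mg/kg po).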

[2] = system: Rattus norvegicus; assay: Antidiuretic effect measured as decrease in urine volume over control in water-loaded Sprague-Dawley rat at 10 mg/kg, po; assay type: functional; set-up: Activity: scale not given: the % may be the effect or the level left; conditions: for Activity: dose 10 mg/kg; for ED50: Rattus norvegicus, Sprague-Dawley, Urine; outline: as §1
[3] = target: T1, Vasopressin V2 receptor (Homo sapiens, UniProt P30518); assay: Displacement of [3H]AVP from human V2 receptor transfected in LV2 cells; assay type: cell-based
T1 sequence (P30518 whole entry): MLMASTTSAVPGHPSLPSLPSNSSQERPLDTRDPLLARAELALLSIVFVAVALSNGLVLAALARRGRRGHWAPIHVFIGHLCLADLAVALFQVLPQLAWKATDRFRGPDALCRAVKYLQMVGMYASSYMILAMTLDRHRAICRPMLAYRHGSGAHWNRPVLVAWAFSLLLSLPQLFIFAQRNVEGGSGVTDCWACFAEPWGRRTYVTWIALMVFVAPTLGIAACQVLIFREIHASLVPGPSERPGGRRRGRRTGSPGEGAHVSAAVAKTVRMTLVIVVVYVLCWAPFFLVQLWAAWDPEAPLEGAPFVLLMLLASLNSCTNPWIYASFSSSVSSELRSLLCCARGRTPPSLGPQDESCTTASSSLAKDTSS
Outline: (§2)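 Inhibition of [3H]AVP binding to membranes from CHO cells expressing human V1a receptors or from LV2 cells transfected with human V2 receptors; IC50 values are means of two to five (or three) experiments.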

[4] = target: T2, Vasopressin V1a receptor (Homo sapiens, UniProt P37288); assay: Displacement of [3H]AVP from human V1a receptor expressed in CHO cells; assay type: cell-based; outline: as §2
Target sequence in this assay (P37288 whole entry): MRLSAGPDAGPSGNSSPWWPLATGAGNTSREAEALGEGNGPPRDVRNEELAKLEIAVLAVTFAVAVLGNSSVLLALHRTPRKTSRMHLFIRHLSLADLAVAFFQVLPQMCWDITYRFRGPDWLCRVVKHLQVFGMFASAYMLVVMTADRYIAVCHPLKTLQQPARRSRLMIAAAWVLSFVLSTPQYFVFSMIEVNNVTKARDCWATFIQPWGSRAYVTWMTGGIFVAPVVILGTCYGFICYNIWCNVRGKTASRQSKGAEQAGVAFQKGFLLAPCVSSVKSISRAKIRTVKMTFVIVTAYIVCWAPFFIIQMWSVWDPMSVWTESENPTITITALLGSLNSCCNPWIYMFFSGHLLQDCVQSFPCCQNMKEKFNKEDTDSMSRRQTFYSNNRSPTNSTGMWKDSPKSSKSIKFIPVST

[5] = target: T1, Vasopressin V2 receptor; assay: Binding to human V2 receptor expressed in LV2 cells by cAMP production; assay type: functional, cell-based
[6] = target: T2, Vasopressin V1a receptor; assay: Displacement of [3H]AVP from human V1a receptor expressed in CHO cells at 1 uM; assay type: cell-based
Target sequence in this assay (P37288 whole entry, looked up): as the sequence (P37288 whole entry) above

[7] = target: T1, Vasopressin V2 receptor; assay: Displacement of [3H]AVP from human V2 receptor transfected in LV2 cells at 300 nM; assay type: cell-based
Outline: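 Inhibition of [3H]AVP binding to membranes of LV2 cells transfected with human V2 receptors, reported as percent inhibition at 300 nM.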

[8] = target: T2, Vasopressin V1a receptor; assay: Displacement of [3H]AVP from human V1a receptor expressed in CHO cell membrane at 10 uM; assay type: cell membranes
Target sequence in this assay (P37288 whole entry, looked up): as the sequence (P37288 whole entry) above

[9] = target: Vasopressin V1a receptor (Rattus norvegicus) (UniProt P30560); assay: Agonist activity at V1a receptor indicated by production of contractions in rat tail arteries; assay type: functional, tissue-based
Sequence of Vasopressin V1a receptor (Rattus norvegicus) (P30560 whole entry, looked up): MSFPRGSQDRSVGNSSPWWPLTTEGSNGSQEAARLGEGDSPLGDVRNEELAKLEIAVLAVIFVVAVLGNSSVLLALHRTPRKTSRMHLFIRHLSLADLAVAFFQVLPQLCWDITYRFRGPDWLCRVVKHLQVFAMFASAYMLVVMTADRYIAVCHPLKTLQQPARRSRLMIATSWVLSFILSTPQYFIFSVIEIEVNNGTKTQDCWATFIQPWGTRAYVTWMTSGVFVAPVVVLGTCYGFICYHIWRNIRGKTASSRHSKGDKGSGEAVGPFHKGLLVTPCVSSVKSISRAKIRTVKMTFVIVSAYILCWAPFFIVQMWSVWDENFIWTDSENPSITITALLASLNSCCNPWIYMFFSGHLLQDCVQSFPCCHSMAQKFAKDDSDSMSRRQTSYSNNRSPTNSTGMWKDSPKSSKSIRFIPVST

[10] = target: T3, Oxytocin receptor (Rattus norvegicus, UniProt P70536); assay: Antagonism of OT-induced response at OT receptor in rat uterine strips; assay type: functional
T3 sequence (P70536 whole entry): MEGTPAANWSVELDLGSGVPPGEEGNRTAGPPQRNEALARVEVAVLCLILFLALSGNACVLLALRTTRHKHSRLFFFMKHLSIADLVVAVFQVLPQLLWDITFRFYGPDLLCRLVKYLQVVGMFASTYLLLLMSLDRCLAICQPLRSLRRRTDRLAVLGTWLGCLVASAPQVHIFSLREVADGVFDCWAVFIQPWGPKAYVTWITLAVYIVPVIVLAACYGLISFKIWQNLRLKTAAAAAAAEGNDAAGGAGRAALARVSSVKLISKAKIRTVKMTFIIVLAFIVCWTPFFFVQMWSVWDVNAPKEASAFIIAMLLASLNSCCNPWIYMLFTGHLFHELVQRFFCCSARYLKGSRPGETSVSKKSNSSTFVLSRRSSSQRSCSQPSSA

[11] = target: T4, Oxytocin receptor (Rattus norvegicus) (UniProt P70536); assay: Agonist activity at OT receptor indicated by production of contractions in rat uterine strips; assay type: functional
T4 sequence (whole entry): T3 sequence (P70536 whole entry)

[12] = target: Vasopressin V1a receptor (Rattus norvegicus, UniProt P30560); assay: Antagonism of AVP-induced response at V1a receptor in isolated rat tail arteries; assay type: functional, tissue-based
Sequence of Vasopressin V1a receptor (Rattus norvegicus, UniProt P30560) (P30560 whole entry): as the sequence (P30560 whole entry, looked up) above

[13] = target: T2, Vasopressin V1a receptor; assay: Displacement of [3H]AVP from human V1a receptor expressed in CHO cells at 0.1 uM; assay type: cell-based
Target sequence in this assay (P37288 whole entry, looked up): as the sequence (P37288 whole entry) above

Row | Structure (SMILES) | Activity [1] [%] | Activity [2] [%] | IC50 [3] [nM] | inhibition [7] [%] | also measured
1 | Cc1ccn(-c2ccc(C(=O)N3Cc4cccnc4Nc4ccccc43)c(F)c2)n1 | 272 | 59 | 933 |  | 
2 | Cc1ccn(-c2ccc(C(=O)N3Cc4cccn4Cc4ccccc43)c(Cl)c2)n1 | 286 | 74 | 80 |  | ED50 [2]: 0.14 mg/kg; IC50 [4]: 778 nM; EC50 [5]: 0.74 nM
3 | Cc1ccn(-c2ccc(C(=O)N3Cc4cccnc4Nc4ccccc43)c(Cl)c2)n1 | 172 | 80 | 91.5 |  | inhibition [6]: 38%
4 | Cc1ccn(-c2ccc(C(=O)N3Cc4cccnc4N(C)c4ccccc43)c(C(F)(F)F)c2)n1 | 198 | 72 |  | 10 | inhibition [8]: 32%
5 | Cc1ccn(-c2cc(F)ccc2C(=O)N2Cc3cccnc3Nc3ccccc32)n1 | 177 | 63 |  | 5 | 
6 | CN1c2ccccc2N(C(=O)c2ccc(-c3ccn(C)n3)cc2Cl)Cc2cccnc21 | -11 | 10 |  |  | 
7 | O=C(c1ccc(-n2ccc(C(F)(F)F)n2)cc1Cl)N1Cc2cccnc2Nc2ccccc21 | 162 | 72 |  | 13 | 
8 | O=C(c1ccc(-n2ccc(-c3ccncc3)n2)cc1Br)N1Cc2cccnc2Nc2ccccc21 | 11 | 24 |  | 26 | 
9 | CC(C)(C)c1ccn(-c2ccc(C(=O)N3Cc4cccnc4Nc4ccccc43)c(C(F)(F)F)c2)n1 | -7 | 6 |  | 26 | 
10 | Cc1ccn(-c2ccc(C(=O)N3Cc4cccnc4Nc4ccccc43)c(Br)c2)n1 | 247 | 85 | 296 |  | inhibition [6]: 30%
11 | Cc1ccnn1-c1ccc(C(=O)N2Cc3cccnc3Nc3ccccc32)c(Cl)c1 | 189 | 61 | 390 |  | 
12 | O=C(c1ccc(-n2ccc(C(F)(F)F)n2)cc1C(F)(F)F)N1Cc2cccnc2Nc2ccccc21 | 183 | 69 |  | -7 | 
13 | Cc1ccn(-c2ccc(C(=O)N3Cc4cccnc4N(C)c4ccccc43)c(Cl)c2)n1 | 275 | 71 | 475 |  | inhibition [6]: 20%
14 | Cc1ccn(-c2ccc(C(=O)N3Cc4cccnc4Nc4ccccc43)c(C(F)(F)F)c2)n1 | 239 | 87 | 493 |  | Activity [9]: inactive; IC50 [10]: 1260 nM; Activity [11]: inactive; ED50 [2]: 0.1 mg/kg; IC50 [12]: > 30000 nM; IC50 [4]: 5950 nM; EC50 [5]: 1.67 nM
15 | CCOc1ccc(C[C@H]2NC(=O)CCSSC[C@@H](C(=O)N3CCC[C@H]3C(=O)N[C@@H](CCCN)C(=O)NCC(N)=O)NC(=O)[C@H](CC(N)=O)NC(=O)[C@H]([C@@H](C)O)NC(=O)[C@H]([C@@H](C)CC)NC2=O)cc1 [ATOSIBAN] ([Mpa][dY](Et)ITNCP[Orn]G-NH2; disulfide 1-6) |  |  |  |  | IC50 [10]: 12 nM
16 | Cc1ccnn1-c1ccc(C(=O)N2Cc3cccnc3Nc3ccccc32)c(C(F)(F)F)c1 | 4 | 25 | 413 |  | inhibition [13]: 11%
17 | Cn1ccc(-c2ccc(C(=O)N3Cc4cccnc4Nc4ccccc43)c(Cl)c2)n1 | 134 | 76 | 183 |  | IC50 [4]: 1780 nM
18 | Cc1n[nH]c(-c2ccc(C(=O)N3Cc4cccnc4Nc4ccccc43)c(Cl)c2)n1 | 516 | 86 |  |  | 
